This is a sample that favours compounds with a hit; in the whole collection about 2.1% have one here.
FXIIa inh – blocks human coagulation factor XIIa protease activity. AID 800. purified FXIIa, Boc-QGR-AMC fluorogenic substrate, 2 h. inhibition, % at 5 µM. P00748. hit rate 0.3% among 220,000; in the data active = inhibition above about 40%;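 note: 0% = enzyme with no compound and 100% = blank without enzyme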
EP2 antag – inhibitors of human EP2 prostaglandin E2 receptor | inhibition, % at 25 µM | hit rate 0.52% among 260,000 | C6 glioma cells expressing human EP2, cAMP TR-FRET; cells stimulated with saturating PGE2 | AID 1422 | P43116;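 active = percent inhibition above 40 after rounding to a whole number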;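 note: rat C6 glioma host cells with rolipram phosphodiesterase inhibitor present; the protocol text gives 20 µM as final concentration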
Target sequence (P43116 whole entry, looked up): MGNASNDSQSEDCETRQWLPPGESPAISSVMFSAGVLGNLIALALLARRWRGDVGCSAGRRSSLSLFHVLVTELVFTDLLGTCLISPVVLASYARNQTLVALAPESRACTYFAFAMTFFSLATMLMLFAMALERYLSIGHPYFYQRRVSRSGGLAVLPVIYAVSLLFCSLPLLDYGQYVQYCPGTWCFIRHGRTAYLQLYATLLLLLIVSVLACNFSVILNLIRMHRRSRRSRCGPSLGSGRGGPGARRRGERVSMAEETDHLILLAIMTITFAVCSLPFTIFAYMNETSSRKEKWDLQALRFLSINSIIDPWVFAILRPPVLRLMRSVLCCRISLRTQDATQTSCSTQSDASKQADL
EP2 modulator – EP2 receptor (human) modulation. hit rate 0.83% among 260,000. induction, % at 25 µM. EP2-expressing cells, cAMP HTRF FRET, PGE2 co-stimulation;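 active = compounds whose cAMP rise, as percent of the full-agonist control response, exceeds 60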;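 note: rat C6 glioma line stably carrying human EP2 under a CMV promoter; the protocol text gives 20 µM as final concentration; 100% = response of wells given 1 µM PGE2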
hK5 inh – kallikrein 5 (human) inhibition; hit rate 0.59% among 210,000; AID 873; recombinant hK5, fluorogenic AMC substrate cleavage; Q9Y337; inhibition, % at 5 µM;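 active = inhibition of 40% or more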;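 note: 0% = enzyme controls without compound and 100% = no-enzyme blanks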
Target sequence (Q9Y337 67-293 limits assumed): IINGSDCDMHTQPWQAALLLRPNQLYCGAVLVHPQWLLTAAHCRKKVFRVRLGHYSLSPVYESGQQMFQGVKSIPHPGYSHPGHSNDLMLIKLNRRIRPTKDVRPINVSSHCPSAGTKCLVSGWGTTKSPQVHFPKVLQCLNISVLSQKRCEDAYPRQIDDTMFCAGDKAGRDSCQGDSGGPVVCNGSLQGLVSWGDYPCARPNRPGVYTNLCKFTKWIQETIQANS
thrombin 1536 – inhibitors of human thrombin; inhibition, % at 5 µM; alpha-thrombin, Boc-VPR-AMC fluorogenic substrate cleavage; hit rate 0.26% among 220,000;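 active = inhibition at or above 40%; inactive = inhibition below 40%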;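 note: 0% = enzyme with no compound and 100% = wells without enzyme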
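Material: Human alpha-thrombin protein | Buffer or medium: pH 7.5 Tris-saline with Tween 20 | Reagent: Boc-VPR-AMC substrate, 15 µM final | Schedule: Reaction at ambient temperature | Detection: AMC fluorescence at 355 nm excitation and 460 nm emission | Evaluation: Percent inhibition scaled between no-compound controls and no-enzyme blanks | Controls: no-compound enzyme wells and no-enzyme blanks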
FXIa inh – blocks human coagulation factor XIa protease activity | inhibition, % at 5 µM | hit rate 0.14% among 220,000 | purified FXIa, Boc-Glu-Ala-Arg-AMC fluorogenic substrate | AID 798;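 active = inhibition of at least 40%; inactive = inhibition below 40%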;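 note: fluorescence of freed AMC excited at 355 nm; 0% = enzyme without compound and 100% = no enzyme blank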
EP2 cAMP induct – EP2 receptor cAMP induction, counter-screens negative | shares compounds with EP2 modulator | C6 glioma EP2 cells, cAMP HTRF induction; plus low (about EC15) PGE2 agonist | calls only at 20 µM (by protocol) | hit rate 47% among 1,300 | AID 1080;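 active = cAMP induction above 50% in the main assay while under 30% in all four parallel counter assays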;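 note: rat C6 glioma cells stably expressing human EP2 receptor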
Numbers without * were called inactive; i = inactive; . = no result shown; + = active, no number; ! = not active in a repeat.

SMILES	FXIIa inh	EP2 antag	EP2 modulator	hK5 inh	thrombin 1536	FXIa inh	EP2 cAMP induct
COC(=O)[C@H]1CN(C(=O)CCN2CCCC2=O)C[C@@H]1c1ccc(F)cc1	.	.	10.5	.	.	.	.
Cn1c(CNc2ccc(F)cc2)nnc1SCC(=O)NNC(=O)Cc1ccccc1	2.8	8.0	50.7	-3.9	-7.3	-3.5	i
Cn1c(-c2ccccc2)c(C=O)c2ccccc21	11.3	7.3	48.0	6.3	-9.0	0.0	.
O=C(NC1CCCCC1)C(c1ccccc1)N(C(=O)c1ccccn1)c1ccc2c(c1)OCO2 (stereo not given)	.	12.0	20.8	.	.	.	.
Cc1ccc(OCC(=O)NNC(=O)C2CCN(c3ncccn3)CC2)cc1	2.2	8.1	64.9*!	-11.0	0.2	-8.4	i
Cc1cc2ccccc2nc1SCC(=O)NC1CCCC1	10.9	10.2	77.4*	9.2	-8.6	6.5	i
Cc1ccc2ccc[n+](CCCS(=O)(=O)[O-])c2c1	.	7.4	4.6	.	.	.	.
CCOc1ccc(/C=C(\C#N)C(=O)c2c(C)[nH]c3ccccc23)cc1OC	14.1	6.2	8.2	-11.3	-5.2	6.4	.
CCOP(=O)(OCC)c1nc(-c2cccc3ccccc23)oc1N1CCCCC1	-46.0	7.1	68.7*	-54.4	-17.3	-14.9	+
CN=C1CC(SC)=C1c1ccc(C)cc1	13.6	56.3*	72.5*	4.6	-0.5	8.2	+
Cc1ccc(CN(CCCn2ccnc2)Cc2cccn2-c2ncccc2C)o1	.	8.2	19.3	.	.	.	.
O=C(Cc1c(F)cccc1Cl)Nc1ccccc1N1CCCCC1	4.1	5.2	75.4*	-2.1	-4.5	0.8	+
c1ccc(CCc2ccccc2-c2nc(-c3ccccn3)no2)cc1	3.1	11.6	101.2*	-0.3	16.1	2.4	+
COc1c(Cl)cc(Cl)cc1C(=O)n1nc(C)cc1C	9.2	7.9	74.1*	2.3	1.5	5.3	i
Cc1cc(N)c2cc(NC(=O)Nc3ccc4nc(C)cc(N)c4c3)ccc2n1	.	48.7*	61.5*	.	.	.	i
O=C(CN1CCC(c2ccc3c(c2)OCO3)CC1)NC1CC1	.	.	-56.0	.	.	.	.
O=C(c1ccncc1)N1CCN(C(=O)c2ccncc2)CC1	9.0	5.0	4.1	0.4	-2.5	5.4	.
Cc1cc(NC(=O)Cn2nnc3sc4c(c3c2=O)CCCC4)no1	13.6	10.6	-5.8	5.6	1.8	1.4	.
COc1ccc(-c2oc3c(CC=C(C)C)c(O[C@@H]4O[C@H](CO)[C@@H](O)[C@H](O)[C@H]4O)cc(O)c3c(=O)c2O[C@@H]2O[C@@H](C)[C@H](O)[C@@H](O)[C@H]2O)cc1	.	15.4	6.9	.	.	.	.
Cc1nccc2[nH]c(=O)c(C(=O)NC3CCCCC3C)cc12 (stereo not given)	-16.7	6.9	73.7*	-13.9	-7.1	-5.2	i
S=c1[nH]nc(Cc2ccccc2)n1Cc1ccco1	3.2	-1.1	53.1	4.9	1.6	-2.0	i
CCCn1ncc(C(=O)N2C[C@H](C(=O)O)[C@@H](c3ccccc3F)C2)c1C	.	5.7	-29.3	.	.	.	.
CC1=CC(C)(C)N(S(=O)(=O)c2ccc(C)cc2)c2cc(C)ccc21	4.9	12.9	69.5*	-21.8	-3.7	-1.0	+
Oc1ccccc1-c1nc(/C=C/c2ccccc2)nn1-c1ccccc1	10.4	14.1	50.5	-0.5	3.9	0.9	.
CCC1(CC)Cc2ccccc2-c2nc(NCCO)[nH]c(=O)c21	-6.5	15.6	69.0*!	-18.9	-4.8	-2.0	i
SMILES	FXIIa inh	EP2 antag	EP2 modulator	hK5 inh	thrombin 1536	FXIa inh	EP2 cAMP induct
O=C(O)c1ccc(C(=O)c2ccccc2)c(C(=O)O)c1	.	4.5	12.1	.	.	.	.
CCOC(=O)C(C)n1nc(C)n2c(cc3ccsc32)c1=O (stereo not given)	.	.	0.7	.	.	.	.
O=S(=O)(Nc1nc2ccccc2nc1N1CCc2ccccc2C1)c1ccc(Br)cc1	12.2	6.5	5.3	-9.7	-5.6	11.5	.
c1ccc(-c2noc(CN3CCN(C(c4ccccc4)c4ccccc4)CC3)n2)cc1	1.9	6.0	57.4	-14.8	-12.8	-3.7	i
CCOc1ccc(-c2nnc3n2N=C(c2ccc(OC)cc2)CS3)cc1	10.4	2.9	74.9*	2.4	-2.5	1.8	+
O=C(CSc1ccc(-c2nc3ccccc3[nH]2)cn1)Nc1ccccc1-c1ccccc1	.	12.4	-47.2	.	.	.	.
O=C(O)c1ccc(N2C(=O)/C(=C/C=C/c3ccccc3)SC2=S)cc1	9.0	12.9	80.4*	4.3	-0.8	-1.4	+
Cc1cc(C)c2nc(N3CCCN(C(=O)c4ccco4)CC3)c(C#N)cc2c1	-1.9	7.1	69.9*	11.2	-6.3	-9.8	+
CC1=CC2C(CC1=O)C(C)=CCC2C(C)C (stereo not given)	.	2.1	54.5	.	.	.	+
COc1ncnc2c1oc1nc(CC(C)C)c3c(c12)CCCC3	25.6	9.0	67.6*	-5.6	5.5	10.8	+
CCCN(CCC)S(=O)(=O)c1ccc(C(=O)Nc2nnc(COC)o2)cc1	1.7	3.3	-8.7	-1.7	-0.8	-1.1	.
CCC(C)(C)NC(=O)C(c1ccc(F)cc1)N(Cc1cccnc1)C(=O)c1csnn1 (stereo not given)	.	9.4	5.8	.	.	.	.
CC(=O)c1sc(N2C(=O)C(=O)/C(=C(\O)c3cc(C)ccc3C)C2c2cccnc2)nc1C (stereo not given)	.	37.8	3.1	.	.	.	.

Screening results from PubChem.
